In publication PMC8760168 (Current drug metabolism, 2021):
“And” between values parts separate entries of the source, which are not always exact repeats. Equal values may be shown once.

Experiments:
[1] = Phase I microsomal stability assay, human liver fraction; type: in vitro ADME; conditions: NADPH, 10 μM, 0.5 mg/mL protein, two hours
Procedure, shortened: (§1)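 Test compound at 10 μM in phosphate buffer pH 7.4 with NADPH regenerating system, preincubated 5 min at 37°C. Started with dog, mouse or rat liver microsomes or human liver fraction (0.5 mg/mL protein).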

[2] = Phase I microsomal stability assay, dog liver microsomes; type: in vitro ADME; conditions: NADPH, 10 μM, 0.5 mg/mL protein, two hours
Procedure, shortened: as §1

[3] = Phase I microsomal stability assay, mouse liver microsomes; type: in vitro ADME; conditions: NADPH, 10 μM, 0.5 mg/mL protein, two hours
Procedure, shortened: as §1

[4] = Phase I microsomal stability assay, rat liver microsomes; type: in vitro ADME; conditions: NADPH, 10 μM, 0.5 mg/mL protein, two hours
Procedure, shortened: as §1

[5] = Phase II stability assay, glucuronidation, human liver S9; type: in vitro ADME; conditions: human liver S9, UDP-GlcUA, alamethicin, saccharolactone, 10 μM
Procedure, shortened: (§2)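 Glucuronidation: test compound 10 μM in phosphate buffer pH 7.4 with UDP-glucuronic acid, saccharic-1,4-lactone, MgCl2 and alamethicin, 37°C. Started with human or mouse liver S9 (0.5 mg/mL protein). Short assay sampled 0–120 min; long assay (mouse) sampled 1–24 h. Quenched in acetonitrile with internal standard, then LC-MS/MS. t1/2 from ln area ratio. Long assay: first-order k from glucuronide area ratio. Two independent assays, triplicate.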

[6] = Phase II stability assay, glucuronidation, mouse liver S9; type: in vitro ADME
Procedure, shortened: as §2

[7] = Phase II stability assay, glucosidation, mouse liver S9; type: in vitro ADME; conditions: mouse liver S9, UDP-Glc
Procedure, shortened: (§3)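 Glucosidation: test compound 10 μM in phosphate buffer pH 7.4 with UDP-glucose, gluco-1,5-lactone, MgCl2 and alamethicin, 37°C. Started with mouse liver or kidney S9 (0.5 mg/mL protein). Sampled 0–120 min; long assay (kidney) sampled 1–24 h. Quenched in acetonitrile with internal standard, then LC-MS/MS. t1/2 from ln area ratio. Long assay: first-order k from glucoside area ratio. Two independent assays, triplicate.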

[8] = Phase II stability assay, glucosidation, mouse kidney S9; type: in vitro ADME; conditions: mouse kidney S9, UDP-Glc
Procedure, shortened: as §3

[9] = Quantification of MIDD0301 and MIDD0301 metabolites in urine and feces; type: in vivo, Swiss Webster mice; conditions: for Feces & Urine (%) 0-48 hours / Feces (%) 0-24 hours / Feces (%) 24-48 hours / Urine (%) 0-24 hours / Urine (%) 24-48 hours: % of moles of MIDD0301 administered
Procedure, shortened: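 Seven-week-old female mice housed singly in metabolic cages; n = 3 per route. Dosing: oral 750 μg, IP 750 μg (50% propylene glycol/PBS) or IV 250 μg (PBS). Urine and feces collected at 0–24 and 24–48 h and stored at −20°C. Extracted with internal standards, ultrafiltered, then C18 LC-MS/MS with positive MRM against synthesized-standard calibration curves. Reported as % of moles administered.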

[10] = Pharmacokinetic studies in mice; type: in vivo, Swiss Webster mice
Procedure, shortened: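 Six-week-old female mice given 25 mg/kg by gavage (2% PEG in 2% aqueous HPMC), 25 mg/kg IP (50% propylene glycol/50% PBS pH 7.2) or 1 mg/kg tail vein (PBS pH 7.2). Blood, lung and non-perfused brain taken at 10–1,440 min, n = 4 (oral, IP) or 8 (IV). Methanol extraction with internal standard, then LC-MS/MS. Two-compartment model; half-lives from elimination rates.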

[11] = Imaging mass spectrometry of lung after oral administration; type: in vivo, Swiss Webster mice; conditions: 25 mg/kg oral, lungs harvested after 1 h, 50 μm resolution
Procedure, shortened: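 Female Swiss Webster mice dosed orally. Lungs excised, frozen briefly on dry-ice vapour, stored at −80°C, then equilibrated to −20°C for 30 min. 20-micron cryosections thaw-mounted, rinsed with 0.1% TFA and dried 1 h. 2,5-Dihydroxyacetophenone matrix (50 mg/mL) sprayed in layers. MALDI-TOF/TOF in reflectron MS/MS mode, transitions m/z 416>372 and 416>331.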

GABAA receptors = conditions: read-out: receptor affinity (EC50); no reference given; cited from earlier work
[12] = neutral pH; cited from earlier work
[13] = repeated high dose exposure in rodents; cited from earlier work
[14] = cited from earlier work
CYP3A4 = CYP3A4 (Homo sapiens, UniProt P08684); assay: CYP3A4 inhibition assay; conditions: recombinant CYP3A4, fluorescent substrate
CYP3A4, sequence (P08684 whole entry): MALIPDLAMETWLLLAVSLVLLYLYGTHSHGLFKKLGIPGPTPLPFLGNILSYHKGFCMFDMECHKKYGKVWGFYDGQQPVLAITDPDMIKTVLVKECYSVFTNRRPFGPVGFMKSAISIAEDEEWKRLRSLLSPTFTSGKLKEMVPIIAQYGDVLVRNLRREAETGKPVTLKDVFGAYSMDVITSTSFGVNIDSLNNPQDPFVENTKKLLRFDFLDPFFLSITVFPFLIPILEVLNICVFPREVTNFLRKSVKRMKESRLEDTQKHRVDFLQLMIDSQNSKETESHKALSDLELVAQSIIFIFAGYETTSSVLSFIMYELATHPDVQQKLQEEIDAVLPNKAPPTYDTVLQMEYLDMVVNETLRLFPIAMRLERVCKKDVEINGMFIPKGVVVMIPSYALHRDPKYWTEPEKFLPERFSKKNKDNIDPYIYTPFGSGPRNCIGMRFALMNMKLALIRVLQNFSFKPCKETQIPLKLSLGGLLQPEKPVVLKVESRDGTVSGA

[15] = four hours; cited from earlier work

In the case of `C[C@H]1N=C(c2ccccc2F)c2cc(Br)ccc2-n2cnc(C(=O)O)c21` [MIDD0301], the “metabolic conversion of MIDD0301” value [1] is reported as “not observed”, the “metabolic conversion of MIDD0301” value [2] is reported as “not observed” and the “metabolic conversion of MIDD0301” value [3] is reported as “not observed”. For the same compound, the “metabolic conversion of MIDD0301” value [4] was “not observed”, the “half-life, conversion to glucuronide” value [5] was 4 h and the “half-life, conversion to glucuronide” value ([6]; mouse liver S9, UDP-GlcUA, alamethicin, saccharolactone, 10 μM) was 2.38 h. The “reaction rate, formation of MIDD0301 glucuronide (first order kinetics)” value ([6]; mouse liver S9, monitored for 8 h) was 0.0042 min⁻¹, the “conversion of MIDD0301 (glucosidation)” value [7] was “did not observe conversion” and the “reaction rate, formation of MIDD0301 glucoside” value [8] was 0.0038 min⁻¹. For the same compound, the “half-life, glucosidation” value ([8]; 10 μM) was 4.93 h, the “Feces & Urine (%) 0-48 hours” value ([9]; IP, 750 μg) was 43.9 ± 6.24% and the “Feces (%) 0-24 hours” value ([9]; IP, 750 μg) was 43.2% and 43.2 ± 5.9%. The “Feces (%) 24-48 hours” value ([9]; IP, 750 μg) was 0.3 ± 0.1%, the “Urine (%) 0-24 hours” value ([9]; IP, 750 μg) was 0.3% and 0.3 ± 0.2% and the “Urine (%) 24-48 hours” value ([9]; IP, 750 μg) was 0.1 ± 0.04%. For the same compound, the “Feces & Urine (%) 0-48 hours” value ([9]; IV, 250 μg) was 32% and 32.0 ± 3.7%, the “Feces (%) 0-24 hours” value ([9]; IV, 250 μg) was 30.4% and 30.4 ± 3.4% and the “Feces (%) 24-48 hours” value ([9]; IV, 250 μg) was 1.2 ± 0.2%. For the same compound, the “Urine (%) 0-24 hours” value ([9]; IV, 250 μg) was 0.4% and 0.4 ± 0.1%, the “Urine (%) 24-48 hours” value ([9]; IV, 250 μg) was “<LOD” and the “Feces & Urine (%) 0-48 hours” value ([9]; oral, 750 μg) was 55.1% and 55.1 ± 5.7%. The “Feces (%) 0-24 hours” value ([9]; oral, 750 μg) was 54.3% and 54.3 ± 5.2%, the “Feces (%) 24-48 hours” value ([9]; oral, 750 μg) was 0.7% and 0.7 ± 0.4% and the “Urine (%) 0-24 hours” value ([9]; oral, 750 μg) was 0.1% and 0.1 ± 0.01%. For the same compound, the “Urine (%) 24-48 hours” value ([9]; oral, 750 μg) was “<LOD”, the bioavailability ([9]; oral, from unconjugated MIDD0301 excreted, 32% IV versus 55.1% oral) was no more than 77% and the half-lives ([10]; 1 mg/kg IV tail vein injection, blood, lung, brain) was 1 to 2 h. For the same compound, the “tolerability of tail vein injection” value ([10]; 1 mg/kg IV, aqueous solution) was “well-tolerated without signs of irritation”, the signs of toxicity ([10]; 25 mg/kg IP, throughout the study) was “no signs of toxicity” and the “blood concentration after 24 h” value ([10]; 25 mg/kg oral) was 12 nM. For the same compound, the “brain concentration after 24 h” value ([10]; 25 mg/kg oral) was “less than 3 nM”, the “lung concentration after 24 h” value ([10]; 25 mg/kg oral) was “less than 3 nM” and the tmax ([10]; 25 mg/kg oral gavage) was 0.333 h. The “brain concentration as % of the corresponding blood concentrations” value ([10]; 25 mg/kg oral, non-perfused brains) was “less than 7%”, the “half-lives for blood and lung” value ([10]; 25 mg/kg oral, based on calculated elimination rates, two compartment model) was 4 to 5 h and the “drug half-life in blood, lung, and brain” value ([10]; IP administration) was 4 to 6 h. For the same compound, the “drug half-life in blood, lung, and brain” value ([10]; oral administration) was 4 to 6 h, the “spatial distribution in mouse lung (IMS)” value [11] was “uniform distribution” and the EC50 (GABAA receptors) was 0.072 µM. The aqueous solubility [12] was “high”, the adverse effects [13] was “did not cause any adverse effects” and the brain absorption [14] was “very little”. For the same compound, the “central nervous system effects” value ([14]; high single or repeated dosing) was “no observed central nervous system effects” and the “% inhibition of CYP3A4 activity” value (CYP3A4; 10 μM) was “less than 1%”.

In the case of `C#Cc1ccc2c(c1)C(c1ccccc1F)=N[C@H](C)c1c(C(=O)NC)ncn1-2` [MP-III-022], the metabolic stability [15] is listed as “stable”.

For `C#Cc1ccc2c(c1)C(c1ccccc1F)=N[C@H](C)c1c(C(=O)OCC)ncn1-2` [SH-053-2’F-R-CH3], the metabolic stability [15] is listed as “metabolized fully within four hours”.

With `Cc1c(O)cccc1C(=O)N[C@@H](CSc1ccccc1)[C@H](O)CN1C[C@H]2CCCC[C@H]2C[C@H]1C(=O)NC(C)(C)C` [nelfinavir, reference compound] the “inhibition of CYP3A4 activity” value (CYP3A4; 100 μM) was “completely inhibited”.
